Measured values as given in the array DNA melting data of Ke et al. (doi:10.1101/2024.01.08.574731).

Columns and labels:
[1] = folding enthalpy; higher = less favourable; fluorescence melt of hairpins on a sequencing array, two-state fit; conditions: sodium 0.088 M
Procedure, shortened: (§1)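 With Cy3 and quencher oligos annealed, library hairpins on a sequenced MiSeq flow cell were imaged for Cy3 fluorescence in 50 mM Na-HEPES pH 8.0, 25 mM NaCl, in 2.5 °C steps up to 60 °C. Melting temperature and folding enthalpy were derived from bootstrapped two-state fits of signals normalised to pre-quench Cy3 and to control constructs. Four replicates were combined by inverse variance, with fitted temperatures raised by 9.35 °C to match UV melts.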

[2] = melting temperature; fluorescence melt of hairpins on a sequencing array, two-state fit, raised by 9.35 °C to match UV melts; conditions: sodium 0.088 M
Procedure, shortened: as §1

| Sequence | folding enthalpy [1] [kcal/mol] | Tm [2] [°C] |
| --- | --- | --- |
| GATCGGCGTACCGATC ((((((....)))))) | -38.2 | 59.5 |
| GATTATGGAAACGTAATC (((((.(....).))))) | -36.5 | 35.6 |
| GATCCACGCTTGGATC ((((((....)))))) | -38.4 | 52.5 |
| GGCCGTCCGAAAGGAGCC (((..(((....)))))) | -15.8 | 43.4 |
| GTCCTCGAAAGAGTTGAC ((((((....)))..))) | -10.7 | 31.2 |
| GATCTGTAGTCAGATC ((((((....)))))) | -35.5 | 49.1 |
| AACTTGAAAAAGTT (((((....))))) | -14.2 | 30.4 |
| GCTGTCGGAAACGATAGC (((.(((....))).))) | -57.3 | 53.4 |
| GACGTAGCGAAAGCTGTC (((..(((....)))))) | -17.7 | 47.1 |
| GTTTACCGAAAGGTGAAC (((.(((....))).))) | -33 | 51.4 |
| GTCTCACCGAAAGGTGAC (((..(((....)))))) | -7.93 | 36.1 |
| GATCGTAGGACGATC ((((((...)))))) | -44.2 | 54.7 |
| GTGAGAGGAAACTCCCAC (((.(((....))).))) | -24.7 | 36.6 |
| GACGTTGCGAAAGCAGTC (((..(((....)))))) | -16.5 | 49.9 |
| GATCCCGCTTGGGATC ((((((....)))))) | -46.9 | 59.5 |
| GCGAATTTTCGC ((((....)))) | -29.5 | 53.2 |
| GCGCGTCGAAAGACACGC (((.(((....))).))) | -45.5 | 62.9 |
| GATCCAGACTTGGATC ((((((....)))))) | -35 | 56.1 |
| GTTCCTGGAAACAGGAAC (((((((....))))))) | -40.9 | 63.5 |
| GTACTACGAAAGTATAC (((.(((....)))))) | -15.3 | 27.9 |
| GAAGTGGGAAACCGCTTC ((((.((....)).)))) | -31.4 | 51.6 |
| GATCGTCATTACGATC ((((((....)))))) | -38.5 | 54.8 |
| GCGGAAACGAAAGTTCGC (((..(((....)))))) | -27.5 | 48.8 |
| GTTGTTGGAAACGACAAC (((((.(....).))))) | -8.7 | 48.4 |

| Sequence | folding enthalpy [1] [kcal/mol] | Tm [2] [°C] |
| --- | --- | --- |
| GGCTGTGGAAACATGGCC (((..((....))..))) | -32.6 | 49.5 |
| GCGCCGGGAAACCGACGC (((.(((....))).))) | -46.8 | 60.9 |
| GCTCGTGGAAACGTGAGC ((((..(....)..)))) | -21.3 | 46.2 |
| GATCAAAGTATTGATC ((((((....)))))) | -29.8 | 42.6 |
| GGTAGCGAAAGCTCAACC ((((((....)))..))) | -13.7 | 34.9 |
| GCGAATGAAAATTCGC ((((((....)))))) | -36.3 | 65 |
| GATCAAGATATTGATC ((((((....)))))) | -34.7 | 48.5 |
| GTATGCCGAAAGGCTAC (((.(((....)))))) | -13.1 | 48.3 |
| GGCTTGCGAAAGCAGGCC (((.(((....))).))) | -31.3 | 69.2 |
| GATCAAAACATTGATC ((((((....)))))) | -31.7 | 42.3 |
| GCCTTGCGAAAGCACGGC (((.(((....))).))) | -49.4 | 57.8 |
| GATCAGAGACCTGATC ((((((....)))))) | -34.6 | 45.6 |
| GATCCTACCTAGGATC ((((((....)))))) | -31.6 | 53 |
| GTTTAACGAAAGTTAAC (((.(((....)))))) | -14.6 | 37.1 |
| GCGGACCCCGC ((((...)))) | -20.9 | 54.4 |
| GGGGTGGGAAACCGCTCC ((.(.((....)).).)) | -21.9 | 47.7 |
| GATCGGGGCCCCGATC ((((((....)))))) | -55 | 68.6 |
| GATCATGCCATGATC ((((((...)))))) | -40 | 50.9 |
| GAGAGCGAAAGCTGCTC ((((((....))).))) | -14 | 47 |
| GTGATCGGAAACGATCAC (((((((....))))))) | -42.3 | 68.6 |
| GATTGCCGAAAGGCGATC (((.(((....))).))) | -28.4 | 61.9 |
| GCCATTCGAAAGAAGGC (((.(((....)))))) | -25.6 | 48.1 |
| GCTTGAGGAAACTCAAGC (((((((....))))))) | -41.9 | 62.8 |
| GAACCCGAAAGGGCTTTC ((((((....)))..))) | -10.4 | 33.8 |

| Sequence | folding enthalpy [1] [kcal/mol] | Tm [2] [°C] |
| --- | --- | --- |
| GCTCTAGGAAACTAGAAC (.(((((....))))).) | -14.2 | 29.7 |
| GATCTCGCGGGAGATC ((((((....)))))) | -33.1 | 52.4 |
| GATAGCGAAAGCTCATC ((((((....))).))) | -13.3 | 36.5 |
| GGCTTTCGAAAGAATGCC (((.(((....))).))) | -41 | 54.8 |
| GACGATGAAAATCGTC ((((((....)))))) | -31.1 | 61.1 |
| GCAAATACGAAAGTATGC (((..(((....)))))) | -21.6 | 38.7 |
| GCTGTCTCGAAAGAGAGC (((..(((....)))))) | -15.5 | 38.3 |
| GACTATCCGAAAGGAGTC (((..(((....)))))) | -17 | 34.1 |
| TAGGGGAAACCCTA (((((....))))) | -15.3 | 40.2 |
| GATGAGGGAAACCTTGTC ((..(((....)))..)) | -15.3 | 28.1 |
| GACTGGGGAAACTCGGTC (((.(.(....).).))) | -21.3 | 38.5 |
| GGAGCTGGAAACAGCCCC ((.((((....)))).)) | -24.2 | 54.3 |
| GACTAACGAAAGTTGTC (((.(((....)))))) | -24.1 | 42.4 |
| GCCCAGCGAAAGCCGCGC ((.(.((....)).).)) | -10.1 | 45.7 |
| GAGAACGAAAGTTGGCTC ((((((....)))..))) | -19.1 | 30.6 |
| GCTGAGGGAAACCTCGGC ((.((((....)))).)) | -39.9 | 56.8 |
| GATCAAGGCTTTGATC ((((((....)))))) | -42 | 50.1 |
| CGGCCGCGGAAACGCCCG (((..(((....)))))) | -20.9 | 42.2 |
| GACCGCCGAAAGGCTGTC (((.(((....))).))) | -20.6 | 55.5 |
| GATCATCGGATGATC ((((((...)))))) | -36.9 | 45.9 |
| GATCCTGTCAAGGATC ((((((....)))))) | -42.7 | 64.9 |
| GGCGCTACGAAAGTAGCC (((..(((....)))))) | -9.44 | 49.4 |
| GGTTTCCGAAAGGAACC (((.(((....)))))) | -19.8 | 51.8 |
| GTCAGGGCGAAAGCCGAC (((..(((....)))))) | -14.7 | 48.7 |

| Sequence | folding enthalpy [1] [kcal/mol] | Tm [2] [°C] |
| --- | --- | --- |
| GATCTGACCTCAGATC ((((((....)))))) | -38.9 | 49.3 |
| GACCCTGGAAACAGGGTC (((((((....))))))) | -36.9 | 67.7 |
| GTGAGCGGAAACGCTCGC (.(((((....))))).) | -18.4 | 62.7 |
| GATCCATCGATGGATC ((((((....)))))) | -47.8 | 55.2 |
| GAGGGTGAAAACCCTC ((((((....)))))) | -32.4 | 64.2 |
| GGACGCGAAAGCGGGTCC ((((((....)))..))) | -14 | 54.2 |
| GACTTGGGAAACCAGGTC (((.(((....))).))) | -37 | 46.4 |
| GGTACGAAAGTACC (((((....))))) | -30.4 | 65.8 |
| GGTTGAGGAAACTCGACC (((.(((....))).))) | -44.2 | 51.5 |
| GATCTCACCCGAGATC ((((((....)))))) | -39.5 | 53.1 |
| GCACGTACGAAAGTATGC (((..(((....)))))) | -16 | 31.3 |
| GATCAATACTTTGATC ((((((....)))))) | -39.6 | 48.1 |
| GGGCCCGAAAGGGGTCCC ((((((....)))..))) | -14.5 | 66.2 |
| GCTGCGGGAAACCGTGGC ((..(((....)))..)) | -35.3 | 52.6 |
| GATTCGCGAAAGCGGATC (((.(((....))).))) | -27.7 | 60.5 |
| GATCGTTCGACGATC ((((((...)))))) | -38.2 | 55.7 |
| GTCTCCGAAAGGAGCGAC ((((((....)))..))) | -16.1 | 53.9 |
| GGCAGCGAAAGCTCGGCC ((((((....)))..))) | -17.7 | 53.5 |
| GCGAAACATCGC ((((....)))) | -21.5 | 48.7 |
| GATCGATCGTTCGATC ((((((....)))))) | -36 | 53.5 |
| GCCCAGGGAAACCCGGAC (.((.((....)).)).) | -4.63 | 28.6 |
